# Results collected from several papers.
# Compare with care: the assays were run in different laboratories.
# Target: STE20/SPS1-related proline-alanine-rich protein kinase (STK39, Homo sapiens, UniProt Q9UEW8)
SMILES,test,setting,remaining binding [%]
COc1cc(-c2cn(C3CCc4ccccc4N(CC(F)(F)F)C3=O)nn2)ccc1-n1ccc(C)n1 (stereo not drawn),"cell-free assay, competition with immobilised ligand",1 µM,98
c1cncc(-c2cccc(Nc3nccc(NC4CCCCC4)n3)c2)c1,"binding, competition with immobilised ligand",10 µM,97
CNC(=O)[C@@H]1CC[C@@H](n2c(-c3ccc4cnccc4c3)nc3ccc(C(=O)NCc4cccc(C(N)=O)c4)cc32)C1,"binding, competition with immobilised ligand",1 µM,100
COc1ccnn2ncc(-c3ccnc(N(C)C)n3)c12,binding,1 µM,49
CS(=O)(=O)NCC[C@H](NC(=O)c1cncc2c1cnn2-c1ccc(F)cc1)c1ccnc(S(C)(=O)=O)c1,"cell-free assay, competition with immobilised ligand",1 µM,80
O=C(c1ccc(Nc2ncc(Cl)c(-c3cc4ccccc4s3)n2)cc1)N1CCC(N2CCCC2)CC1,"binding, competition with immobilised ligand",1 µM,36
CN(C)c1nccc(-c2cnc3ncccn23)n1,binding,1 µM,51
C=CC(=O)N1CCC(C(=O)NCC(=O)N2CCN(c3nc(-c4cnc(N)nc4C(F)F)nc(N4CCOCC4)n3)CC2)CC1,"binding, competition with immobilised ligand",1 µM,76
CN(c1nccc(-c2cnn3ncccc23)n1)C1CC1,binding,1 µM,100
O=C(NCCCN1CCOCC1)c1ccc(Nc2nccc(-c3cc4ccccc4s3)n2)cc1,"binding, competition with immobilised ligand",1 µM,73
CCN1CCN(Cc2ccc(C(=O)Nc3ccc(C)c(Oc4ccc5c(c4)CC(=O)N5)c3)cc2C(F)(F)F)CC1,"binding, competition with immobilised ligand",1 µM,68
CN(C)c1nccc(-c2cnn3ncccc23)n1,binding,1 µM,28
COc1cnc(Nc2cccc(S(N)(=O)=O)c2)nc1N1CCN(c2ccccc2)CC1,"binding, competition with immobilised ligand",1 µM,75
CCCOc1ccc([C@@H]2[C@@H](C(=O)O)[C@H](c3ccc4c(c3)OCO4)CN2CC(=O)Nc2c(CC)cccc2CC)cc1,"cell-free assay, competition with immobilised ligand",1 µM,78
O=C(NCC1CCOCC1)c1n[nH]cc1NC(=O)c1c(F)cccc1F,"binding, competition with immobilised ligand",1 µM,96
Cc1nc(C2CCN(C(=O)c3ccc(OC(F)(F)F)cc3N)CC2)c2ncc(N3CCN(C)CC3)cc2n1,"cell-free assay, competition with immobilised ligand",1 µM,100
C[C@@H]1CCN(c2nccc(-c3cnn4ncccc34)n2)C1,binding,1 µM,59
Cc1cc(NC(=O)c2cccc(S(F)(F)(F)(F)F)c2)cc(-n2ccn3nc(-c4cccnc4)cc23)c1,"cell-free assay, competition with immobilised ligand",1 µM,100
Cc1cnc(Nc2ccc(C(=O)N3CCC(N4CCCC4)CC3)cc2)nc1-c1cc2ccccc2s1,"binding, competition with immobilised ligand",1 µM,53
N#CC1(c2ccccn2)CCN(Cc2cc(C(=O)N3CCCC3)c(=O)n3ccccc23)CC1,"cell-free assay, competition with immobilised ligand",1 µM,75
CN(CCCC(F)(F)F)c1nccc(-c2cnn3ncccc23)n1,binding,1 µM,82
